ChEMBL document CHEMBL1144749, “Development of 2-t butyl-N-methyl pyrimidones as potent inhibitors of HIV integrase” (Bioorg Med Chem Lett, 2008)
pIC50: −log10 of the molar value.

Tests used:
[1] = target: Human immunodeficiency virus type 1 integrase (Human immunodeficiency virus 1, UniProt Q7ZJM1); test: Inhibition of HIV1 recombinant integrase strand transfer activity
Summary of the method: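 Strand-transfer assay: inhibitors added after integrase assembly and washes. IC50 is the concentration reducing integrase activity by 50%. Mean of at least three independent experiments.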

[2] = test system: Human immunodeficiency virus 1; test: Antiviral activity against HIV1 3b in human MT4 cells assessed as inhibition of viral spread in presence of 50% normal human serum; assay type: functional; settings: Human immunodeficiency virus 1, 3b, read-out: CIC95
Summary of the method: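 Spread assay: HIV-1 IIIb infection of MT-4 T-lymphoid cells run with 50% normal human serum. CIC95 is the concentration inhibiting 95% of viral spread.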

[3] = test system: Human immunodeficiency virus 1; test: Antiviral activity against HIV1 3b in human MT4 cells assessed as inhibition of viral spread in presence of 10% heat-inactivated fetal bovine serum; assay type: functional; settings: Human immunodeficiency virus 1, 3b, read-out: CIC95
Summary of the method: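 Spread assay: HIV-1 IIIb infection of MT-4 T-lymphoid cells in medium with 10% heat-inactivated FBS. CIC95 is the concentration inhibiting 95% of viral spread. Mean of at least 3 independent experiments.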

Homo sapiens = species: Homo sapiens; test: Fraction unbound in human plasma proteins after 1 hr
[4] = (§1) Oral bioavailability in Sprague-Dawley rat at 3 mg/kg; assay type: ADME, organism-based; settings: Sprague-Dawley, in vivo
Summary of the method: (§2)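 Sprague–Dawley rats dosed iv in 20% DMSO/60% PEG400/20% water, or orally as a 1% methylcellulose suspension. Outputs: AUC after po dosing, plasma clearance, terminal-phase plasma half life after iv dosing, oral bioavailability.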

[5] = Terminal half life in Sprague-Dawley rat plasma at 3 mg/kg, iv; assay type: ADME, organism-based; set-up: dose 3 mg/kg, route intravenous; summary of the method: as §2
[6] = (§3) AUC in Sprague-Dawley rat at 3 mg/kg, po; assay type: ADME, organism-based, Plasma; set-up: dose 3 mg/kg, route oral; settings: Sprague-Dawley, plasma; summary of the method: as §2
[7] = Clearance in Sprague-Dawley rat plasma at 3 mg/kg, iv and 3 mg/kg, po; assay type: ADME, organism-based; summary of the method: as §2
[8] = Metabolic stability assessed as intrinsic clearance in rat microsome at 1 uM after 90 mins; assay type: ADME; settings: liver microsomes
Summary of the method: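 Compound at 1 µM with microsomes at 1 mg/ml. Substrate degradation followed by LC/MS/MS over a 90 min incubation.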

Rattus norvegicus [9] = test: as §1; assay type: ADME, organism-based; settings: in vivo; summary of the method: as §2
Rattus norvegicus [10] = test: as §3; assay type: ADME, organism-based, Plasma; set-up: dose 3 mg/kg, route oral; settings: in vivo; summary of the method: as §2

Sequence of Human immunodeficiency virus type 1 integrase (Q7ZJM1 whole entry): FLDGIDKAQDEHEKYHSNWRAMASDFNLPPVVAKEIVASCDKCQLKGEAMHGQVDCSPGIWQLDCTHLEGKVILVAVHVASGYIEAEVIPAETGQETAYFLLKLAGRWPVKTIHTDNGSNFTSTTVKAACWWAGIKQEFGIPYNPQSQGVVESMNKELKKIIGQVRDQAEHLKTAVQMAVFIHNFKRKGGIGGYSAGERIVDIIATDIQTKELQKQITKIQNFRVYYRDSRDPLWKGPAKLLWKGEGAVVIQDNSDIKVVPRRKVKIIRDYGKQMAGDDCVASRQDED

Row | Structure (SMILES) | pIC50 [1] | IC95 [2] [nM] | IC95 [3] [nM] | fraction unbound at 1 h (Homo sapiens) | bioavailability [4] [%] | half-life [5] [h] | AUC [6] [µM·h] | clearance [7] [mL/min/kg] | microsomal CLint at 1 µM [8] [µL/min/mg] | F (Rattus norvegicus [9]) [%] | AUC (Rattus norvegicus [10]) [µM·h]
1 | CN1CCN(C(=O)c2cc(F)ccc2CNC(=O)c2nc(C(C)(C)C)n(C)c(=O)c2O)CC1 | 6.31 | 120 | 120 | 0.34 |  |  |  |  |  |  | 
2 | CCOc1ccccc1CNC(=O)c1nc(C(C)(C)C)n(C)c(=O)c1O | 7.70 | 500 | 120 |  |  |  |  |  |  |  | 
3 | Cn1c(C(C)(C)C)nc(C(=O)NCc2ccc(F)cc2C(=O)NCC(F)(F)F)c(O)c1=O | 7.05 | 120 | 30 | 0.01 |  |  |  |  |  |  | 
4 | Cc1noc(-c2cc(F)ccc2CNC(=O)c2nc(C(C)(C)C)n(C)c(=O)c2O)n1 | 7.70 | 120 | 20 |  |  |  |  |  |  |  | 
5 | CNC(=O)c1cc(F)ccc1CNC(=O)c1nc(C(C)(C)C)nc(O)c1O | 7.70 |  |  |  |  |  |  |  |  |  | 
6 | CC(C)(C)c1nc(O)c(O)c(C(=O)NCc2cccc3cc[nH]c23)n1 | 8.00 | > 1000 | > 1000 |  |  |  |  |  |  |  | 
7 | CCNC(=O)c1cc(F)ccc1CNC(=O)c1nc(C(C)(C)C)n(C)c(=O)c1O | 7.15 | 20 | 20 | 0.03 | 30 | 2.6 | 1.8 | 21 |  |  | 
8 | CCOc1ccccc1CNC(=O)c1nc(C(C)(C)C)nc(O)c1O | 8.00 | > 1000 | 1000 |  |  |  |  |  |  |  | 
9 | Cc1noc(-c2cc(F)ccc2CNC(=O)c2nc(C(C)(C)C)nc(O)c2O)n1 | 7.70 | > 1000 | 120 |  |  |  |  |  |  |  | 
10 | CC(C)(C)c1nc(O)c(O)c(C(=O)NCc2ccc(F)cc2)n1 | 8.00 | 2500 | 250 |  |  |  |  |  |  |  | 
11 | CC(C)(C)c1nc(O)c(O)c(C(=O)NCc2ccc(F)cc2S(C)(=O)=O)n1 | 7.22 |  |  |  |  |  |  |  |  |  | 
12 | Cn1c(C(C)(C)C)nc(C(=O)NCc2ccc(F)cc2)c(O)c1=O | 8.00 | 370 | 120 |  |  |  |  |  |  |  | 
13 | CNC(=O)c1cc(F)ccc1CNC(=O)c1nc(C(C)(C)C)n(C)c(=O)c1O | 7.70 | 10 | 10 | 0.07 | 18 | 1.6 | 1.4 | 24 | 16 |  | 
14 | CC(C)NC(=O)c1cc(F)ccc1CNC(=O)c1nc(C(C)(C)C)n(C)c(=O)c1O | 7.05 | 60 | 60 | 0.01 |  | 1.6 |  |  |  | 44 | 3.5
15 | Cn1c(C(C)(C)C)nc(C(=O)NCc2ccc(F)cc2S(C)(=O)=O)c(O)c1=O | 7.70 | 20 | 10 |  | 17 | 1.8 | 0.6 | 37 | 63 |  | 
16 | Cn1c(C(C)(C)C)nc(C(=O)NCc2ccc(F)cc2C(=O)N2CCCC2)c(O)c1=O | 6.64 | 120 | 120 |  |  |  |  |  |  |  | 
17 | CN(C)C(=O)c1cc(F)ccc1CNC(=O)c1nc(C(C)(C)C)n(C)c(=O)c1O | 6.74 | 30 | 30 | 0.18 |  |  |  |  |  |  | 
18 | Cn1c(C(C)(C)C)nc(C(=O)NCc2cccc3cc[nH]c23)c(O)c1=O | 7.70 | > 1000 | 1000 |  |  |  |  |  |  |  | 
19 | Cn1c(C(C)(C)C)nc(C(=O)NCc2ccc(F)cc2C(N)=O)c(O)c1=O | 7.70 | 10 | 10 | 0.06 | 23 | 3.6 | 0.6 | 55 |  |  | 
20 | O=C(NCc1ccc(F)cc1)c1nc(-c2cccs2)nc(O)c1O |  |  | > 10000 |  |  |  |  |  |  |  | 
21 | CCCNC(=O)c1cc(F)ccc1CNC(=O)c1nc(C(C)(C)C)n(C)c(=O)c1O | 7.15 | 60 | 30 | 0.02 |  |  |  |  |  |  | 
